# Values joined by “and” are separate entries in the source; they are usually repeats but may differ in a detail not shown here. Identical values can stand only once. Like-named read-outs stand apart in the source and are kept apart here. Marks after values point to notes of the source that are not given here.
# Key:
# [1] = Protonation constants by potentiometric or spectrophotometric titration; format: physicochemical; details: aqueous solution, 25°C, 0.1 M KCl; concentration constants based on p[H]
# Outline: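 The glass electrode was calibrated by titrating 5 mM HCl in 0.1 M KCl with standardized 0.1 M KOH (25°C, Gran's method); constants are on p[H], not activity. Ligand (1 or 5 mM, 0.1 M KCl, 25°C; basic sites pre-protonated with ≥1 equiv HCl where needed) was titrated stepwise with 0.1 M KOH and fitted by non-linear least squares. Values are from three independent titrations as standard deviation of the mean. Adding 0.11 gives mixed-mode constants.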
# [2] = Cu; format: binding; details: for pCu = −log [Cu(I)aq]: 10 μM ligand and 1 μM Cu(I), pH 7.0, I = 0.1; for logβ2’ (apparent, 2:1 Cu(I) complex): pH 7.0 (0.1 M KClO4); for logβ2 of the 2:1 Cu(I) complex: recommended cumulative average, aqueous solution 25°C
# [3] = Aqueous solubility of neutral ligand; format: physicochemical
# [4] = cited from earlier work
# [5] = Cyclic voltammetry of the ligand-bound Cu; format: physicochemical; details: pH 5.0, 10 mM PIPBS, 0.1 M KClO4, Cu(II/I) complex
# Outline: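 Cyclic voltammetry was run under argon in 10 mM PIPBS pH 5 with 0.1 M KClO4 electrolyte. Half-wave potentials were referenced to ferrocenium (0.40 vs. SHE) or ferroin.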
# [6] = cited from earlier work; remark: listed apart in the source
# [7] = Cu; format: binding; details: 1:1 Cu(II) complex, aqueous solution, 25°C, I = 0.1
# [8] = 1:1 Cu(II) complex, Damu et al.; cited from earlier work
# [9] = spectrophotometric competition titration with MCL-1
structure (smiles),measurement,setting,value
"O=C(O)c1cc(-c2cc(C(=O)O)c3ccccc3n2)nc2ccccc12 [BCA, 2,2′-bicinchoninic acid]",logKH1,[1],3.80(2)
same,pCu = −log [Cu(I)aq],[2],13.5
same,logβ2 Cu(I),[2]; competition titration with PEMEA,17.63±0.05
same,"logβ2’ (apparent, 2:1 Cu(I) complex)",[2],17.7 ^e
same,logβ2 of the 2:1 Cu(I) complex,[2],17.66(3) ^d
same,logβ2 Cu(I),[2]; [9],17.67±0.03
same,solubility in aqueous solution,[3],not soluble at millimolar concentrations
same,protonation constant,[4]; 0.2 M ionic strength,3.74±0.04
"Cc1cc(-c2ccc(S(=O)(=O)O)cc2)c2ccc3c(-c4ccc(S(=O)(=O)O)cc4)cc(C)nc3c2n1 [BCS, bathocuproine disulfonate]",logKH1,[1],5.70(2)
same,E^f vs. SHE (half-wave potential),[5],0.626 V and 0.626(1) V
same,pCu = −log [Cu(I)aq],[2],16.6
same,logβ2 Cu(I),[2]; from half-wave potential and Cu(II) logβ2 via Equation (1),20.81±0.08
same,"logβ2’ (apparent, 2:1 Cu(I) complex)",[2],20.8 ^e
same,logβ2 of the 2:1 Cu(I) complex,[2],20.81(2) ^d
same,logβ2 Cu(I),[2]; [9],20.80±0.03
same,protonation constant,[4]; previously reported,5.7
same,logβ2 Cu(I),[6]; previously reported,19.9
"OCCN(CCO)Cc1ccccn1 [DHEAMP, N,N-bis(2-hydroxyethyl)-N-(2-pyridylmethyl)amine]",log KCu(II)L,[7],9.21±0.02
same,protonation constant,[4]; lit.,6.92±0.01
same,logKCu(II)L,[8],9.2±0.1
CCSCCN(CCSCC)CCSCC [TEMEA],protonation constant,[4]; aqueous solution,8.32
same,protonation constant,[4]; extrapolated from data acquired in 80% water-methanol,7.1
"CSCCN(CCSC)CCSC [TMMEA, tris(2-methylthioethyl)amine]",protonation constant,[4]; aqueous solution,8.36
C1CSCCCSCCCSCCCSC1 [[16]aneS4],logKCu(I)L,[6],12.0
CC#N [acetonitrile],logβ1 Cu(I),[6]; kinetic method,2.63
same,logβ2 Cu(I),[6]; kinetic method,4.02
same,logβ3 Cu(I),[6]; kinetic method,4.29

# From PMC3983694 (Journal of the American Chemical Society, 2013)
